Measurements taken from ChEMBL document CHEMBL4715736, “Identification of anticancer agents based on the thieno[2,3-b]pyridine and 1H-pyrazole molecular scaffolds” (2016).

Experiments:
Type in all cases: functional
NCI-H322M = test: Growth inhibition of human NCI-H322M cells assessed as cell growth at 0.01 uM incubated for 48 hrs by sulforhodamine B assay relative to control; details: read-out: Activity
SF-539 [1] = test: Growth inhibition of human SF-539 cells assessed as cell growth at 0.01 uM incubated for 48 hrs by sulforhodamine B assay relative to control; details: read-out: Activity
UACC-257 [2] = test: Growth inhibition of human UACC-257 cells assessed as cell growth at 0.01 uM incubated for 48 hrs by sulforhodamine B assay relative to control; details: read-out: Activity
A498 [3] = test: Growth inhibition of human A498 cells assessed as cell growth at 0.01 uM incubated for 48 hrs by sulforhodamine B assay relative to control; details: read-out: Activity
Procedure, shortened: (§1)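 NCI Developmental Therapeutics Program NCI60 panel. Compounds that were active in the 10 µM one-dose screen went on to dose–response testing. Growth at each concentration is expressed relative to untreated control (100%). GI50 (concentration giving 50% of maximal inhibition of proliferation) and TGI (concentration giving total growth inhibition) were derived from the curves.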

ACHN = test: Growth inhibition of human ACHN cells assessed as cell growth at 0.01 uM incubated for 48 hrs by sulforhodamine B assay relative to control; details: read-out: Activity
Hs-578T = test: Growth inhibition of human Hs-578T cells assessed as cell growth at 0.01 uM incubated for 48 hrs by sulforhodamine B assay relative to control; details: read-out: Activity
HOP-92 = test: Growth inhibition of human HOP-92 cells assessed as cell growth at 0.1 uM incubated for 48 hrs by sulforhodamine B assay relative to control; details: read-out: Activity
HT-29 = test: Growth inhibition of human HT-29 cells assessed as cell growth at 0.1 uM incubated for 48 hrs by sulforhodamine B assay relative to control; details: read-out: Activity
SF-295 [4] = test: Growth inhibition of human SF-295 cells assessed as cell growth at 0.1 uM incubated for 48 hrs by sulforhodamine B assay relative to control; details: read-out: Activity
SF-539 [5] = test: Growth inhibition of human SF-539 cells assessed as cell growth at 0.1 uM incubated for 48 hrs by sulforhodamine B assay relative to control; details: read-out: Activity
SNB-19 [6] = test: Growth inhibition of human SNB-19 cells assessed as cell growth at 0.1 uM incubated for 48 hrs by sulforhodamine B assay relative to control; details: read-out: Activity
LOX IMVI = test: Growth inhibition of human LOX IMVI cells assessed as cell growth at 0.1 uM incubated for 48 hrs by sulforhodamine B assay relative to control; details: read-out: Activity
M14 = test: Growth inhibition of human M14 cells assessed as cell growth at 0.1 uM incubated for 48 hrs by sulforhodamine B assay relative to control; details: read-out: Activity
OVCAR-8 = test: Growth inhibition of human OVCAR-8 cells assessed as cell growth at 0.1 uM incubated for 48 hrs by sulforhodamine B assay relative to control; details: read-out: Activity
T47D = test: Growth inhibition of human T47D cells assessed as cell growth at 0.1 uM incubated for 48 hrs by sulforhodamine B assay relative to control; details: read-out: Activity
CCRF-CEM [7] = test: Growth inhibition of human CCRF-CEM cells assessed as cell growth at 1 uM incubated for 48 hrs by sulforhodamine B assay relative to control; details: read-out: Activity; procedure, shortened: as §1
COLO 205 [8] = test: Growth inhibition of human COLO 205 cells assessed as cell growth at 1 uM incubated for 48 hrs by sulforhodamine B assay relative to control; details: read-out: Activity; procedure, shortened: as §1
SNB-75 = test: Growth inhibition of human SNB-75 cells assessed as cell growth at 1 uM incubated for 48 hrs by sulforhodamine B assay relative to control; details: read-out: Activity
UACC-257 [9] = test: Growth inhibition of human UACC-257 cells assessed as cell growth at 1 uM incubated for 48 hrs by sulforhodamine B assay relative to control; details: read-out: Activity
IGROV-1 = test: Growth inhibition of human IGROV-1 cells assessed as cell growth at 1 uM incubated for 48 hrs by sulforhodamine B assay relative to control; details: read-out: Activity
OVCAR-3 [10] = test: Growth inhibition of human OVCAR-3 cells assessed as cell growth at 1 uM incubated for 48 hrs by sulforhodamine B assay relative to control; details: read-out: Activity
OVCAR-4 = test: Growth inhibition of human OVCAR-4 cells assessed as cell growth at 1 uM incubated for 48 hrs by sulforhodamine B assay relative to control; details: read-out: Activity
SK-OV-3 = test: Growth inhibition of human SK-OV-3 cells assessed as cell growth at 1 uM incubated for 48 hrs by sulforhodamine B assay relative to control; details: read-out: Activity
A498 [11] = test: Growth inhibition of human A498 cells assessed as cell growth at 1 uM incubated for 48 hrs by sulforhodamine B assay relative to control; details: read-out: Activity; procedure, shortened: as §1
DU-145 = test: Growth inhibition of human DU-145 cells assessed as cell growth at 1 uM incubated for 48 hrs by sulforhodamine B assay relative to control; details: read-out: Activity; procedure, shortened: as §1
MDA-MB-231 = test: Growth inhibition of human MDA-MB-231 cells assessed as cell growth at 1 uM incubated for 48 hrs by sulforhodamine B assay relative to control; details: read-out: Activity
CCRF-CEM [12] = test: Growth inhibition of human CCRF-CEM cells assessed as cell growth at 100 uM incubated for 48 hrs by sulforhodamine B assay relative to control; details: read-out: Activity; procedure, shortened: as §1
NCI-H460 = test: Growth inhibition of human NCI-H460 cells assessed as cell growth at 100 uM incubated for 48 hrs by sulforhodamine B assay relative to control; details: read-out: Activity
COLO 205 [13] = test: Growth inhibition of human COLO 205 cells assessed as cell growth at 100 uM incubated for 48 hrs by sulforhodamine B assay relative to control; details: read-out: Activity; procedure, shortened: as §1
SK-MEL-5 = test: Growth inhibition of human SK-MEL-5 cells assessed as cell growth at 100 uM incubated for 48 hrs by sulforhodamine B assay relative to control; details: read-out: Activity
UO-31 = test: Growth inhibition of human UO-31 cells assessed as cell growth at 100 uM incubated for 48 hrs by sulforhodamine B assay relative to control; details: read-out: Activity
A549 = test: Growth inhibition of human A549/ATCC cells incubated for 48 hrs by sulforhodamine B assay; procedure, shortened: as §1
SF-295 [14] = test: Growth inhibition of human SF-295 cells incubated for 48 hrs by sulforhodamine B assay
Procedure, shortened: (§2)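 NCI DTP 60-line human tumour panel. Dose-response curves were run only for ligands active in the initial 10 µM screen. GI50 (concentration giving 50% of maximal inhibition of proliferation) and TGI (concentration giving total growth inhibition) were derived from these curves.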

SNB-19 [15] = test: Growth inhibition of human SNB-19 cells incubated for 48 hrs by sulforhodamine B assay; procedure, shortened: as §2
OVCAR-3 [16] = test: Growth inhibition of human OVCAR-3 cells incubated for 48 hrs by sulforhodamine B assay; procedure, shortened: as §2
786-0 = test: Growth inhibition of human 786-0 cells incubated for 48 hrs by sulforhodamine B assay; procedure, shortened: as §1
A498 [17] = test: Growth inhibition of human A498 cells incubated for 48 hrs by sulforhodamine B assay; procedure, shortened: as §1
[18] = read-out: LC50 (the source's name)

Nc1c(C(=O)Nc2ccccc2)sc2nc3c(cc12)CN(Cc1ccccc1)CC3
growth at 0.01 µM (NCI-H322M): 93% | growth at 0.01 µM (SF-539 [1]): 96% | growth at 0.01 µM (UACC-257 [2]): 93% | growth at 0.01 µM (A498 [3]): 91% | growth at 0.01 µM (ACHN): 101% | growth at 0.01 µM (Hs-578T): 88% | growth at 0.1 µM (HOP-92): 86% | growth at 0.1 µM (HT-29): 101% | growth at 0.1 µM (SF-295 [4]): 90% | growth at 0.1 µM (SF-539 [5]): 90% | growth at 0.1 µM (SNB-19 [6]): 94% | growth at 0.1 µM (LOX IMVI): 102% | growth at 0.1 µM (M14): 91% | growth at 0.1 µM (OVCAR-8): 101% | growth at 0.1 µM (T47D): 79% | growth at 1 µM (CCRF-CEM [7]): 92% | growth at 1 µM (COLO 205 [8]): 93% | growth at 1 µM (SNB-75): 64% | growth at 1 µM (UACC-257 [9]): 84% | growth at 1 µM (IGROV-1): 101% | growth at 1 µM (OVCAR-3 [10]): 100% | growth at 1 µM (OVCAR-4): 66% | growth at 1 µM (SK-OV-3): 96% | growth at 1 µM (A498 [11]): 72% | growth at 1 µM (DU-145): 74% | growth at 1 µM (MDA-MB-231): 92% | growth at 100 µM (CCRF-CEM [12]): 36% | growth at 100 µM (NCI-H460): 8% | growth at 100 µM (COLO 205 [13]): 23% | growth at 100 µM (SK-MEL-5): 16% | growth at 100 µM (UO-31): 32% | GI50 (A549): 13.9 µM | TGI (A549): > 100 µM | CC50 (A549; [18]): > 100 µM | GI50 (SF-295 [14]): 5.45 µM | LC50 (concentration killing 50% of cells) (SF-295 [14]): > 100 µM | TGI (SF-295 [14]): > 100 µM | GI50 (SNB-19 [15]): 18.3 µM | LC50 (SNB-19 [15]): > 100 µM | TGI (SNB-19 [15]): > 100 µM | GI50 (OVCAR-3 [16]): 11.4 µM | TGI (OVCAR-3 [16]): > 100 µM | CC50 (OVCAR-3 [16]; [18]): > 100 µM | GI50 (786-0): 13 µM | TGI (786-0): > 100 µM | CC50 (786-0; [18]): > 100 µM | GI50 (A498 [17]): 1.78 µM | CC50 (A498 [17]; [18]): > 100 µM
